Data taken from ChEMBL document CHEMBL1926518, “Synthesis of macrolones with central piperazine ring in the linker and its influence on antibacterial activity” (2011).
In brackets after ≈: the same amount, converted by molar mass.

Experiments:
Type in all cases: functional
Staphylococcus aureus [1] = experiment: Antibacterial activity against erythromycin-sensitive Staphylococcus aureus ATCC 13709 by broth microdilution technique
Procedure, shortened: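 MIC by broth microdilution per CLSI guidelines with doubling dilutions of compounds. Before testing, staphylococci were grown on Mueller–Hinton agar. Values reported in µg/mL.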

Streptococcus pneumoniae [2] = experiment: Antibacterial activity against erythromycin-sensitive Streptococcus pneumoniae SP030 by broth microdilution technique
Procedure, shortened: (§1)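 Streptococcal MICs by CLSI broth microdilution with doubling dilutions, but with 5% horse serum in the medium in place of lysed blood. Before testing, strains were grown on Columbia agar with 5% sheep blood. Values reported in µg/mL.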

Streptococcus pyogenes [3] = experiment: Antibacterial activity against erythromycin-sensitive Streptococcus pyogenes 3565 by broth microdilution technique; procedure, shortened: as §1
Staphylococcus aureus [4] = experiment: Antibacterial activity against inducible macrolide, licosamide and streptogramin-resistant Staphylococcus aureus 90256/97 by broth microdilution technique
Procedure, shortened: (§2)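 MICs were determined by CLSI broth microdilution, with double dilutions of compound. Staphylococci were grown on Mueller–Hinton agar before testing. Results are given in µg/mL.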

Streptococcus pneumoniae [5] = experiment: Antibacterial activity against inducible macrolide-resistant, constitutive licosamide and streptogramin-resistant Streptococcus pneumoniae 134 GR-Micro by broth microdilution technique
Procedure, shortened: (§3)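 MICs were determined by CLSI broth microdilution, with double dilutions of compound. In the streptococcal medium, 5% horse serum replaced lysed blood. Streptococci were grown on Columbia agar with 5% sheep blood before testing. Results are given in µg/mL.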

Streptococcus pyogenes [6] = experiment: Antibacterial activity against inducible macrolide, licosamide and streptogramin-resistant Streptococcus pyogenes Finland 11 by broth microdilution technique; procedure, shortened: as §3
Staphylococcus aureus [7] = experiment: Antibacterial activity against constitutive macrolide, licosamide and streptogramin-resistant Staphylococcus aureus PK2 by broth microdilution technique; procedure, shortened: as §2
Streptococcus pneumoniae [8] = experiment: Antibacterial activity against constitutive macrolide, licosamide and streptogramin-resistant Streptococcus pneumoniae 58 Spain by broth microdilution technique; procedure, shortened: as §3
Streptococcus pyogenes [9] = experiment: Antibacterial activity against constitutive macrolide, licosamide and streptogramin-resistant Streptococcus pyogenes 166 GR-Micro by broth microdilution technique; procedure, shortened: as §3
Staphylococcus aureus [10] = experiment: Antibacterial activity against efflux-mediated macrolide-resistant Staphylococcus aureus PK1 by broth microdilution technique; procedure, shortened: as §2
Streptococcus pneumoniae [11] = experiment: Antibacterial activity against efflux-mediated macrolide-resistant Streptococcus pneumoniae Ci137 by broth microdilution technique; procedure, shortened: as §3
Streptococcus pyogenes [12] = experiment: Antibacterial activity against efflux-mediated macrolide-resistant Streptococcus pyogenes 3 Finland by broth microdilution technique; procedure, shortened: as §3
Haemophilus influenzae = experiment: Antibacterial activity against Haemophilus influenzae ATCC 49247 by broth microdilution technique
Procedure, shortened: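 MIC by broth microdilution per CLSI guidelines with doubling dilutions of compounds. Before testing, organisms were grown on Mueller-Hinton chocolate agar. Values reported in µg/mL.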

Moraxella catarrhalis = experiment: Antibacterial activity against Moraxella catarrhalis ATCC 23246 by broth microdilution technique
Procedure, shortened: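 MIC by broth microdilution per CLSI guidelines with doubling dilutions of compounds. Before testing, organisms were grown on Columbia agar with 5% sheep blood. Values reported in µg/mL.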

SMILES	MIC (Staphylococcus aureus [1])	MIC (Streptococcus pneumoniae [2])	MIC (Streptococcus pyogenes [3])	MIC (Staphylococcus aureus [4])	MIC (Streptococcus pneumoniae [5])	MIC (Streptococcus pyogenes [6])	MIC (Staphylococcus aureus [7])	MIC (Streptococcus pneumoniae [8])	MIC (Streptococcus pyogenes [9])	MIC (Staphylococcus aureus [10])	MIC (Streptococcus pneumoniae [11])	MIC (Streptococcus pyogenes [12])	MIC (Haemophilus influenzae)	MIC (Moraxella catarrhalis)
CCOC(=O)c1cn(CC)c2ccc(C#CCN3CCN(CCC(=O)O[C@H]4[C@H](C)O[C@@H](O[C@H]5[C@H](C)[C@@H](O[C@@H]6O[C@H](C)C[C@H](N(C)C)[C@H]6O)[C@](C)(O)C[C@@H](C)CN(C)[C@H](C)[C@@H](OC)[C@](C)(O)[C@@H](CC)OC(=O)[C@@H]5C)C[C@@]4(C)OC)CC3)cc2c1=O	4 µg/mL (≈ 3.38 µM)	≤ 0.125 µg/mL	≤ 0.125 µg/mL	> 64 µg/mL	0.5 µg/mL (≈ 0.422 µM)	0.25 µg/mL (≈ 0.211 µM)	> 64 µg/mL	1 µg/mL (≈ 0.844 µM)	32 µg/mL (≈ 27 µM)	> 64 µg/mL	≤ 0.125 µg/mL	1 µg/mL (≈ 0.844 µM)	32 µg/mL (≈ 27 µM)	8 µg/mL (≈ 6.75 µM)
CCOC(=O)c1cn(C2CC2)c2ccc(C#CCN3CCN(CCC(=O)O[C@H]4[C@H](C)O[C@@H](O[C@H]5[C@H](C)[C@@H](O[C@@H]6O[C@H](C)C[C@H](N(C)C)[C@H]6O)[C@](C)(O)C[C@@H](C)CN(C)[C@H](C)[C@@H](OC)[C@](C)(O)[C@@H](CC)OC(=O)[C@@H]5C)C[C@@]4(C)OC)CC3)cc2c1=O	4 µg/mL (≈ 3.34 µM)	≤ 0.125 µg/mL	≤ 0.125 µg/mL	> 64 µg/mL	0.25 µg/mL (≈ 0.209 µM)	≤ 0.125 µg/mL	> 64 µg/mL	0.5 µg/mL (≈ 0.418 µM)	32 µg/mL (≈ 26.7 µM)	64 µg/mL (≈ 53.5 µM)	≤ 0.125 µg/mL	0.5 µg/mL (≈ 0.418 µM)	16 µg/mL (≈ 13.4 µM)	4 µg/mL (≈ 3.34 µM)
CC[C@H]1OC(=O)[C@H](C)[C@@H](O[C@H]2C[C@@](C)(OC)[C@@H](OC(=O)CCN3CCN(CC#Cc4ccc5c(c4)c(=O)c(C(=O)O)cn5CC)CC3)[C@H](C)O2)[C@H](C)[C@@H](O[C@@H]2O[C@H](C)C[C@H](N(C)C)[C@H]2O)[C@](C)(O)C[C@@H](C)CN(C)[C@H](C)[C@@H](OC)[C@]1(C)O	0.25 µg/mL (≈ 0.216 µM)	≤ 0.125 µg/mL	≤ 0.125 µg/mL	8 µg/mL (≈ 6.92 µM)	8 µg/mL (≈ 6.92 µM)	≤ 0.125 µg/mL	> 64 µg/mL	4 µg/mL (≈ 3.46 µM)	16 µg/mL (≈ 13.8 µM)	0.5 µg/mL (≈ 0.432 µM)	≤ 0.125 µg/mL	≤ 0.125 µg/mL	1 µg/mL (≈ 0.865 µM)	0.5 µg/mL (≈ 0.432 µM)
CCOC(=O)c1cn(CC)c2ccc(CCCN3CCN(CCC(=O)O[C@H]4[C@H](C)O[C@@H](O[C@H]5[C@H](C)[C@@H](O[C@@H]6O[C@H](C)C[C@H](N(C)C)[C@H]6O)[C@](C)(O)C[C@@H](C)CN(C)[C@H](C)[C@@H](OC)[C@](C)(O)[C@@H](CC)OC(=O)[C@@H]5C)C[C@@]4(C)OC)CC3)cc2c1=O	4 µg/mL (≈ 3.37 µM)	≤ 0.125 µg/mL	≤ 0.125 µg/mL	> 64 µg/mL	32 µg/mL (≈ 26.9 µM)	2 µg/mL (≈ 1.68 µM)	> 64 µg/mL	8 µg/mL (≈ 6.73 µM)	> 64 µg/mL	> 64 µg/mL	2 µg/mL (≈ 1.68 µM)	2 µg/mL (≈ 1.68 µM)	32 µg/mL (≈ 26.9 µM)	0.25 µg/mL (≈ 0.21 µM)
CC[C@H]1OC(=O)[C@H](C)[C@@H](O[C@H]2C[C@@](C)(OC)[C@@H](OCCCN3CCN(C/C=C/c4ccc5c(c4)c(=O)c(C(=O)O)cn5CC)CC3)[C@H](C)O2)[C@H](C)[C@@H](O[C@@H]2O[C@H](C)C[C@H](N(C)C)[C@H]2O)[C@](C)(O)C[C@@H](C)CN(C)[C@H](C)[C@@H](O)[C@]1(C)O	2 µg/mL (≈ 1.77 µM)	≤ 0.125 µg/mL	≤ 0.125 µg/mL	> 64 µg/mL	> 64 µg/mL	1 µg/mL (≈ 0.885 µM)	> 64 µg/mL	32 µg/mL (≈ 28.3 µM)	64 µg/mL (≈ 56.6 µM)	8 µg/mL (≈ 7.08 µM)	8 µg/mL (≈ 7.08 µM)	4 µg/mL (≈ 3.54 µM)	16 µg/mL (≈ 14.2 µM)	0.5 µg/mL (≈ 0.442 µM)
CC[C@H]1OC(=O)[C@H](C)[C@@H](O[C@H]2C[C@@](C)(OC)[C@@H](O)[C@H](C)O2)[C@H](C)[C@@H](O[C@@H]2O[C@H](C)C[C@H](N(C)C)[C@H]2O)[C@](C)(O)C[C@@H](C)CN(C)[C@H](C)[C@@H](O)[C@]1(C)O [AZITHROMYCIN]	0.5 µg/mL (≈ 0.668 µM)	≤ 0.125 µg/mL	≤ 0.125 µg/mL	> 64 µg/mL	> 64 µg/mL	16 µg/mL (≈ 21.4 µM)	> 64 µg/mL	> 64 µg/mL	> 64 µg/mL	> 64 µg/mL	8 µg/mL (≈ 10.7 µM)	8 µg/mL (≈ 10.7 µM)	1 µg/mL (≈ 1.34 µM)	≤ 0.125 µg/mL
CC[C@H]1OC(=O)[C@H](C)[C@@H](O[C@H]2C[C@@](C)(OC)[C@@H](O)[C@H](C)O2)[C@H](C)[C@@H](O[C@@H]2O[C@H](C)C[C@H](N(C)C)[C@H]2O)[C@](C)(OC)C[C@@H](C)C(=O)[C@H](C)[C@@H](O)[C@]1(C)O [CLARITHROMYCIN]	0.25 µg/mL (≈ 0.334 µM)	≤ 0.125 µg/mL	≤ 0.125 µg/mL	> 64 µg/mL	> 64 µg/mL	1 µg/mL (≈ 1.34 µM)	> 64 µg/mL	> 64 µg/mL	> 64 µg/mL	32 µg/mL (≈ 42.8 µM)	4 µg/mL (≈ 5.35 µM)	4 µg/mL (≈ 5.35 µM)	8 µg/mL (≈ 10.7 µM)	≤ 0.125 µg/mL
